Columns and labels:
[1] = target: T1, Phospholipase A2, major isoenzyme (Sus scrofa, UniProt P00592); assay: In vitro inhibition of porcine pancreatic phospholipase A2 evaluated by Deoxycholate-phospholipid mixed micelle assay
In short: (§1)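 Porcine pancreatic PLA2 at 0.074 μg/mL, with 2 mM CaCl2, 2.4 mM sodium deoxycholate and 100 μM 1-stearoyl-2-arachidonoyl-L-phosphatidylcholine traced with 22 000 dpm 1-stearoyl-2-[14C]arachidonoyl-PC, in 50 mM Tris-HCl pH 8.2. Inhibitor was added in methanol at 1% of assay volume. After 8 min at 37 °C, released [14C]arachidonic acid was extracted and counted by scintillation, under hopping-kinetics conditions.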

[2] = target: T1, Phospholipase A2, major isoenzyme; assay: In vitro inhibition of porcine pancreatic phospholipase A2 evaluated by monomeric substrate assay
In short: (§2)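 The monomeric thioester substrate was used at 5.44 mM, below its CMC of 14 mM. The assay also held 0.2 mM DTNB, 0.25 mM CaCl2 and 0.5 μg/mL porcine pancreatic PLA2 in 10 mM sodium phosphate pH 7.5. Inhibitor or methanol made up 2.5% of the volume. Rates were followed over 16 h at about 22 °C. Inhibition was calculated against solvent controls after subtracting nonenzymic hydrolysis.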

[3] = target: T1, Phospholipase A2, major isoenzyme; assay: In vitro inhibition of porcine pancreatic phospholipase A2 evaluated by Deoxycholate-phospholipid mixed micelle assay; not active at the highest concentration tested; in short: as §1
[4] = target: T1, Phospholipase A2, major isoenzyme; assay: In vitro inhibition of porcine pancreatic phospholipase A2 evaluated by monomeric substrate assay; not active at the highest concentration tested; in short: as §2
[5] = target: Phospholipase A2, major isoenzyme (Sus scrofa) (UniProt P00592); assay: In vitro inhibition of porcine pancreatic phospholipase A2 by Deoxycholate-phospholipid mixed micelle assay at 30 uM
Chain of Phospholipase A2, major isoenzyme (Sus scrofa) (P00592 23-146 limits assumed): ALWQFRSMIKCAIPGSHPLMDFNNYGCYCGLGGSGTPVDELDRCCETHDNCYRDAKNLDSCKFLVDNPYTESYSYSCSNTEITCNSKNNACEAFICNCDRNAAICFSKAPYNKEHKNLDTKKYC

T1 sequence (P00592 whole entry): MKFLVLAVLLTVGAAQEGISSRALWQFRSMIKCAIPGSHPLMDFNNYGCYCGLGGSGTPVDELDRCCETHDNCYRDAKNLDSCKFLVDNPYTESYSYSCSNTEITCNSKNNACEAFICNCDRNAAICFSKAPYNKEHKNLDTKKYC

Structure (SMILES)	IC50 [1]	IC50 [2]	IC50 [3]	further results
CCCCCCCCCCCCCCCC(=O)N[C@H](C)COP(=O)([O-])OCC[N+](C)(C)C	189 µM	1.4 µM	–	–
CCCCCC/C=C/CC(=O)N[C@@H](COP(=O)([O-])OCC[N+](C)(C)C)CC(C)C	–	6 µM	–	–
CCCCCCCCCCCC(=O)NCCOP(=O)([O-])OCC[N+](C)(C)C	–	–	Not Active	IC50 [4]: Not Active
CCCCCCCCCCCCCCCC(=O)N[C@@H](COP(=O)(O)OCCO)CC(C)C	2.6 µM	0.03 µM	–	–
CCCCCCCCCCCCCCCC(=O)N[C@@H](COP(=O)([O-])OCC[N+](C)(C)C)CC(C)C	30 µM	0.23 µM	–	–
CCCCCCCCCCCCCCCC(=O)OCC(COP(=O)(O)OCCO)NC(=O)CCCCCCCCCCCCC (stereo unspecified)	3.5 µM	0.03 µM	–	–
CCCCCCCCCCCCCCCC(=O)N[C@H](COP(=O)([O-])OCC[N+](C)(C)C)CC(C)C	–	4.5 µM	Not Active	–
CCCCCCCCCCCCCCCC(=O)NCCOP(=O)([O-])OCC[N+](C)(C)C	300 µM	4 µM	–	–
C[N+](C)(C)CCOP(=O)([O-])OCCNC(=O)c1ccc2ccccc2c1	–	–	Not Active	–
CCCCCCCCCCCCCCCC(=O)N[C@@H](COP(=O)(O)O)CC(C)C	–	10 µM	–	inhibition [5]: 22%
CCCCCCCCCCCCCCCC(=O)N[C@@H](COP(=O)(O)O)Cc1ccccc1	–	5 µM	–	inhibition [5]: 42%
CCCCCCCCCCCCCCCCCCOC[C@H](COP(=O)([O-])OCC[N+](C)(C)C)NC(=O)CCCCCCCCCCCCCCC	15 µM	–	–	–
CCCCCC/C=C/CC(=O)N[C@H](COP(=O)([O-])OCC[N+](C)(C)C)CC(C)C	–	–	–	IC50 [4]: Not Active
C[N+](C)(C)CCOP(=O)([O-])OCCNC(=O)Cc1ccc2ccccc2c1	–	> 1000 µM	Not Active	–
CC(C)C[C@H](COP(=O)([O-])OCC[N+](C)(C)C)NC(=O)Cc1ccc2ccccc2c1	–	160 µM	Not Active	–

From ChEMBL document CHEMBL1126273, “Design and synthesis of some substrate analogue inhibitors of phospholipase A2 and investigations by NMR and molecular modeling into the binding interactions in the enzyme-inhibitor complex” (J Med Chem, 1992)
